Laboratory results from ChEMBL document CHEMBL1143049, “Preparation, biological activity and endogenous occurrence of N6-benzyladenosines” (Bioorg Med Chem, 2007).

Key:
[1] = test system: G-361; assay: Antitumor activity against human G361 cells after 72 hrs by Calcein AM assay; format: functional, cell-based; details: G-361, 72 h
Summary of the method: (§1)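 Cells grown in DMEM at 37 °C under 5% CO2. Compounds added after 12 h preincubation in 96-well plates, final 0.5-170 μM, with 0.6% final DMSO, then 72 h exposure. Viable cells stained with Calcein AM for 1 h and read at 485/538 nm. IC50 (concentration lethal to 50% of cells) taken from dose-response curves. Run in quadruplicate.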

[2] = Cytotoxicity against mouse NIH 3T3 cells after 72 hrs by Calcein AM assay; format: cell-based; details: NIH3T3, 72 h; summary of the method: as §1
[3] = test system: Amaranthus; assay: Cytokinin activity in Amaranthus cotyledons assessed as dark induction of betacyanin synthesis at 0.01 mmol/L relative to 6-Benzylaminopurine; format: functional
Summary of the method: (§2)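 Dark induction of betacyanin in excised Amaranthus cotyledons. DMSO stock brought to 10^-3 M in water, diluted into assay medium (DMSO ≤0.2%). Tested over 10^-4 to 10^-8 M, five replicates per concentration, assay repeated at least three times. Response at the optimal concentration expressed relative to BAP at its optimum (set to 100).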

[4] = test system: Triticum aestivum; assay: Cytokinin activity in wheat assessed as retention of chlorophyll in excised wheat leaves at 0.1 mmol/L relative to 6-Benzylaminopurine by senescence assay; format: functional
Summary of the method: (§3)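 Senescence assay measuring chlorophyll retention in excised wheat leaves. DMSO stocks brought to 10^-3 M with water, then diluted in assay medium to a final DMSO of at most 0.2%. Concentrations 10^-4 to 10^-8 M, quintuplicate, repeated at least three times. Response at the optimal concentration normalised to BAP optimum = 100.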

[5] = test system: Nicotiana tabacum; assay: Cytokinin activity in tobacco assessed as stimulation of callus growth at 1 umol/L relative to 6-Benzylaminopurine; format: functional
Summary of the method: (§4)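 Stimulation of tobacco callus growth. Compounds dissolved in DMSO, brought to 10^-3 M in water and diluted into medium (DMSO ≤0.2%). Range 10^-4 to 10^-8 M, five replicates per concentration, at least three independent repeats. Activity at the optimal concentration given relative to BAP's optimal response, taken as 100.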

[6] = molecular target: T1, Histidine kinase 3 (Arabidopsis thaliana) (UniProt Q9C5U1); assay: Activation of Arabidopsis thaliana AHK3 cytokinin receptor relative to trans-zeatin; design: concentration or dose not given beside the values
T1 sequence (whole entry): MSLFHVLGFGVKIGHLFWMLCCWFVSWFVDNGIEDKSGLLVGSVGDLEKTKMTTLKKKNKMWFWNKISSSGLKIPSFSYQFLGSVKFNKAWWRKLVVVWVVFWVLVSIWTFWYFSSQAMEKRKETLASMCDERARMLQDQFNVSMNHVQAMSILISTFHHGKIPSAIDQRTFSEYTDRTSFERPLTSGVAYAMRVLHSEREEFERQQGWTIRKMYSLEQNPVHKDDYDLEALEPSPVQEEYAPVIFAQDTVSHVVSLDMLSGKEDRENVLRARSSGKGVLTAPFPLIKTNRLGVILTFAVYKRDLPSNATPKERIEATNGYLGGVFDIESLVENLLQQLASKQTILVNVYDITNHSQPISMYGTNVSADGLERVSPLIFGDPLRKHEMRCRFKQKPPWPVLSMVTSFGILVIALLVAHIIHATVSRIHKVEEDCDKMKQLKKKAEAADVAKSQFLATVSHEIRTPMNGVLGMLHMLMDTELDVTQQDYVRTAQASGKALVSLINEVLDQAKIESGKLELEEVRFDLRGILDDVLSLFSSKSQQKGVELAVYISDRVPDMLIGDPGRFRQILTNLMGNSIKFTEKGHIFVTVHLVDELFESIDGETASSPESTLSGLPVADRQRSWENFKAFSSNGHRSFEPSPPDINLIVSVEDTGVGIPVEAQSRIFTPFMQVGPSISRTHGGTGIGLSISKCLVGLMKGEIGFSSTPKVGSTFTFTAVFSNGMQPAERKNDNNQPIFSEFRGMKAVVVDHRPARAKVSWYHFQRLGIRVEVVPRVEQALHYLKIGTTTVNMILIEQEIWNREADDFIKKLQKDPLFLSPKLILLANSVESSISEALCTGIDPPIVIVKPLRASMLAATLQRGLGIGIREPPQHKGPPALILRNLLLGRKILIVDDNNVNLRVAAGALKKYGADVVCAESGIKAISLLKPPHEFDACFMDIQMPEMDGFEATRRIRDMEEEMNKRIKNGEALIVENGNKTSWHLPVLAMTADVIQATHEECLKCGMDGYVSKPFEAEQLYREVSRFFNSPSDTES
Summary of the method: (§5)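 E. coli KMI001 carrying pSTV28-AHK3 or pIN-III-AHK4, precultured overnight at 25 °C in M9 + 0.1% casamino acids to OD600 ~1. Diluted 1:600, compound or solvent added, then incubated at 25 °C for 28 h (AHK3) or 17 h (CRE1/AHK4). Supernatant incubated with 4-methylumbelliferyl β-D-galactoside for 1 h at 37 °C and stopped with Na2CO3. Fluorescence read at 365/460 nm. β-galactosidase expressed as nmol 4-MU × OD600⁻¹ × h⁻¹.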

[7] = molecular target: Histidine kinase 4 (Arabidopsis thaliana) (UniProt Q9C5U0); assay: Activation of Arabidopsis thaliana CRE1/AHK4 cytokinin receptor relative to trans-zeatin; design: concentration or dose not given beside the values; summary of the method: as §5
[8] = test system: HOS; assay: Antitumor activity against human HOS cells after 72 hrs by Calcein AM assay; format: functional, cell-based; summary of the method: as §1
[9] = test system: K562; assay: Antitumor activity against human K562 cells after 72 hrs by Calcein AM assay; format: functional, cell-based; details: K562, 72 h; summary of the method: as §1
[10] = Antitumor activity against human MCF cells after 72 hrs by Calcein AM assay; format: functional, cell-based; summary of the method: as §1
[11] = test system: CCRF-CEM; assay: Antitumor activity against human CEM cells after 72 hrs by Calcein AM assay; format: functional, cell-based; summary of the method: as §1
[12] = test system: HL-60; assay: Antitumor activity against human HL60 cells after 72 hrs by Calcein AM assay; format: functional, cell-based; details: HL-60, 72 h; summary of the method: as §1
[13] = test system: B16; assay: Antitumor activity against mouse B16 cells after 72 hrs by Calcein AM assay; format: functional, cell-based; details: B16, 72 h; summary of the method: as §1
[14] = test system: Amaranthus; assay: Cytokinin activity in Amaranthus cotyledons assessed as dark induction of betacyanin synthesis at 0.1 mmol/L relative to 6-Benzylaminopurine; format: functional; summary of the method: as §2
[15] = test system: Nicotiana tabacum; assay: Cytokinin activity in tobacco assessed as stimulation of callus growth at 0.01 mmol/L relative to 6-Benzylaminopurine; format: functional; summary of the method: as §4
[16] = test system: Triticum aestivum; assay: Cytokinin activity in wheat assessed as retention of chlorophyll in excised wheat leaves at 0.01 mmol/L relative to 6-Benzylaminopurine by senescence assay; format: functional; summary of the method: as §3

Histidine kinase 4 (Arabidopsis thaliana), sequence (Q9C5U0 whole entry): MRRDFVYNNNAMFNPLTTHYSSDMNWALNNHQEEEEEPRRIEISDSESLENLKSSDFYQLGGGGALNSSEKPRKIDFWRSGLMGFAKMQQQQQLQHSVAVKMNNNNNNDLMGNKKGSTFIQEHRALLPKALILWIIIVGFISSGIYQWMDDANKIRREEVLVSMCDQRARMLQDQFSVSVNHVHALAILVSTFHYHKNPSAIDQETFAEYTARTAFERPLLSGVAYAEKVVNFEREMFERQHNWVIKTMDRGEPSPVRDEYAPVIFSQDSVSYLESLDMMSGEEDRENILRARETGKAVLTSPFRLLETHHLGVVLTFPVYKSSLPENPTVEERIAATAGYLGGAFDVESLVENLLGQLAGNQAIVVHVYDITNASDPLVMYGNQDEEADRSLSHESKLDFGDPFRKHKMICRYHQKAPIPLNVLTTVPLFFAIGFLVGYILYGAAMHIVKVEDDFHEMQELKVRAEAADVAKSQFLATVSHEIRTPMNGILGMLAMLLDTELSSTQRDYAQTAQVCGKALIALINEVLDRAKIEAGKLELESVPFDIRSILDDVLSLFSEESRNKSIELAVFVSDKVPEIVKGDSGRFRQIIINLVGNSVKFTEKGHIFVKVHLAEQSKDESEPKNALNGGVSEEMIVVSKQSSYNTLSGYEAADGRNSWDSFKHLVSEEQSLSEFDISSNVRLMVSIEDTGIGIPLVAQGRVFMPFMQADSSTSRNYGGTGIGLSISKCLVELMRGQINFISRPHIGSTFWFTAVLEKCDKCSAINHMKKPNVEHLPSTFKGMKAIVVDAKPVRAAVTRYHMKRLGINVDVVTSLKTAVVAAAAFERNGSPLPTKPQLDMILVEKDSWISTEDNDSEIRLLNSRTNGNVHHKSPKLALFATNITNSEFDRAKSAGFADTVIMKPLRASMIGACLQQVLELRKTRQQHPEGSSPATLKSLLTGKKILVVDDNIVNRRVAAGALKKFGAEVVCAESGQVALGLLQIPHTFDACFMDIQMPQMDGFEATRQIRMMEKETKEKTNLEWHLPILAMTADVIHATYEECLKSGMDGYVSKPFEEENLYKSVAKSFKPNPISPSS

Row | SMILES | IC50 [1] [µM] | IC50 [2] [µM] | Activity [3] [%] | Activity [4] [%] | Activity [5] [%] | Activity [6] [%] | Activity [7] [%] | IC50 [8] [µM] | IC50 [9] [µM] | IC50 [10] [µM] | IC50 [11] [µM] | IC50 [12] [µM] | IC50 [13] [µM] | Activity [14] [%] | Activity [15] [%] | Activity [16] [%]
1 | OC[C@H]1O[C@@H](n2cnc3c(NCc4ccc(F)cc4)ncnc32)[C@H](O)[C@@H]1O | > 167 | 44.3 | 71 | 148 | 100 | 7.67 | 0.39 | 13.2 | 2.7 | 21 | 1.25 | 1.2 | – | – | – | –
2 | COc1ccc(CNc2ncnc3c2ncn3[C@@H]2O[C@H](CO)[C@@H](O)[C@H]2O)cc1 | 115 | – | – | 65.5 | 2 | 2.45 | 0.22 | > 167 | 156 | > 167 | > 167 | > 167 | 19.5 | 17 | – | –
3 | OC[C@H]1O[C@@H](n2cnc3c(NCc4ccc(F)cc4Cl)ncnc32)[C@H](O)[C@@H]1O | > 167 | > 167 | – | 165 | – | – | – | > 167 | 15.6 | > 167 | 20.9 | 9 | > 167 | 115 | 98 | –
4 | OC[C@H]1O[C@@H](n2cnc3c(NCc4ccc(Cl)cc4)ncnc32)[C@H](O)[C@@H]1O | > 167 | > 167 | 35 | 104 | 46 | 0.81 | 0.23 | > 167 | 218 | > 167 | 10.2 | 1.7 | > 167 | – | – | –
5 | OC[C@H]1O[C@@H](n2cnc3c(NCc4ccccc4Br)ncnc32)[C@H](O)[C@@H]1O | > 167 | > 167 | – | – | – | – | – | > 167 | 10 | > 167 | 12.3 | 6.6 | > 167 | 147 | 100 | 86
6 | OC[C@H]1O[C@@H](n2cnc3c(NCc4cccc(F)c4)ncnc32)[C@H](O)[C@@H]1O | > 167 | 84 | 92 | 220 | – | 0.99 | 0.36 | > 167 | 7.6 | 15.3 | 4 | 0.92 | – | – | 91 | –
7 | OC[C@H]1O[C@@H](n2cnc3c(NCc4ccc(Cl)cc4Cl)ncnc32)[C@H](O)[C@@H]1O | 128 | – | – | – | – | – | – | > 167 | 106 | 127 | 86.7 | 96.3 | > 167 | 3 | 70 | 5
8 | OC[C@H]1O[C@@H](n2cnc3c(NCc4ccccc4)ncnc32)[C@H](O)[C@@H]1O [N6-BENZYLADENOSINE] | > 167 | 39 | – | – | – | 2.53 | 0.35 | > 167 | 5.5 | 5.4 | 1.4 | 0.94 | > 167 | – | – | –
9 | OC[C@H]1O[C@@H](n2cnc3c(NCc4ccc(F)c(F)c4F)ncnc32)[C@H](O)[C@@H]1O | > 167 | – | – | 144 | – | – | – | > 167 | > 167 | > 167 | 58.2 | 13 | > 167 | 95 | 94 | –
10 | OC[C@H]1O[C@@H](n2cnc3c(NCc4cccc(Br)c4)ncnc32)[C@H](O)[C@@H]1O | > 167 | > 167 | – | 89 | – | – | – | > 167 | 19.7 | > 167 | 5 | 8 | > 167 | 151 | 82 | –
11 | OC[C@H]1O[C@@H](n2cnc3c(NCc4cccc(Cl)c4)ncnc32)[C@H](O)[C@@H]1O | > 167 | > 167 | 139 | 72 | – | 2.63 | 0.15 | > 167 | 27.7 | 26.9 | 1.6 | 0.75 | – | – | 96 | –
12 | COc1cccc(CNc2ncnc3c2ncn3[C@@H]2O[C@H](CO)[C@@H](O)[C@H]2O)c1 | – | > 167 | – | 209 | 92 | 1.12 | 0.14 | > 167 | > 167 | > 167 | 7.6 | 4.9 | > 167 | 98 | – | –
13 | Cc1cccc(CNc2ncnc3c2ncn3[C@@H]2O[C@H](CO)[C@@H](O)[C@H]2O)c1 | > 167 | > 167 | 96 | 143 | 90 | – | – | > 167 | > 167 | > 167 | 19.1 | 6.4 | > 167 | – | – | –
14 | OC[C@H]1O[C@@H](n2cnc3c(NCc4ccccc4F)ncnc32)[C@H](O)[C@@H]1O | – | > 167 | 96 | 118 | 100 | 2.91 | 0.12 | > 167 | 33.2 | > 167 | 4.6 | 3.2 | > 167 | – | – | –
15 | COc1ccccc1CNc1ncnc2c1ncn2[C@@H]1O[C@H](CO)[C@@H](O)[C@H]1O | > 167 | 140 | 86 | 198 | – | 0.04 | 0.12 | > 167 | 8.9 | > 167 | 3.2 | 2.3 | > 167 | – | 108 | –
16 | OC[C@H]1O[C@@H](n2cnc3c(NCc4ccccc4Cl)ncnc32)[C@H](O)[C@@H]1O | – | > 167 | 113 | 119 | 93 | 0.02 | 0.04 | > 167 | 64 | > 167 | 14.5 | 1.6 | > 167 | – | – | –
